Experiments:
JNK1 = JNK1 (Homo sapiens, UniProt P45983); test: in vitro JNK1 PhALC kinase assay; assay type: biochemical
[1] = metabolic stability in rat primary hepatocytes; assay type: in vitro ADME
Method in brief: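 Hepatocytes were isolated from male Wistar rats by collagenase perfusion. Test compound from DMSO was added to 1 or 10 μM final (0.1% DMSO) in William's E:Ham's F12 (1:1) medium. Samples were taken at 0–240 min, quenched with ice-cold acetonitrile, and parent compound was quantified by LC-MS/MS. A cell-free medium control was included. Clint came from parent loss; ClH and extraction ratio were predicted from Clint, with cut-offs of 0.3 and 0.7.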

[2] = test system: JNK mediated c-Jun(Ser73) phosphorylation; test: quantitative western blot p-c-Jun; assay type: cell-based, human
Method in brief: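 SH-SY5Y cells carry a Tet-ON-inducible MKK7–MLK3 kinase-domain chimera and were kept in DMEM F12 + 1% FBS. Cells received 2 or 3 μg/mL doxycycline together with test compound. Lysates were taken after 6 h (2 or 6 h in blots) for quantitative western blot of p-c-Jun(Ser73), with α-tubulin as load control. Normalized signal was fitted to a dose-response function for EC50. Blots are representative of two independent experiments.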

JNK1 C116S mutant = JNK1 C116S mutant (Homo sapiens, UniProt P45983, C116S); assay type: binding; conditions: repeat experiment, 100, 300, 1000 nM on JNK C116S surface
JNK1 C116S mutant, sequence (P45983 1-384 isoform P45983-3 C116S): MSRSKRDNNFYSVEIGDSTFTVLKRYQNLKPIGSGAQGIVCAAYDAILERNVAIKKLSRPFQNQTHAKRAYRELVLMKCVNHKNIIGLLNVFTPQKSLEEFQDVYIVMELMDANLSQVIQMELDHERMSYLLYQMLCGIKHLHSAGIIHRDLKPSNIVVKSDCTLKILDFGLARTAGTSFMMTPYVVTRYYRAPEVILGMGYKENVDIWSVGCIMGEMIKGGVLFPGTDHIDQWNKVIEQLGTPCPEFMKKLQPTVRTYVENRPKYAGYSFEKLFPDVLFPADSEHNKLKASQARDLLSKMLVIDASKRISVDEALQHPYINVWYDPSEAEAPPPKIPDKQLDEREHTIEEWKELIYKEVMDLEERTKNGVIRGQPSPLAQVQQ

[3] = stability in rat blood plasma; assay type: in vitro ADME; conditions: up to 120 min
Method in brief: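 Test compound from DMSO was added to male Wistar rat blood plasma at 1 or 10 μM final. Samples were taken at 0, 10, 20, 30, 60 and 120 min, quenched with ice-cold acetonitrile, and centrifuged. Parent compound was quantified by LC-MS/MS, and t1/2 was calculated from its decline.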

[4] = LC-MS of GSH adduct formation; assay type: physicochemical; conditions: 10 mM GSH, electrospray mass spectrometry
Method in brief: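 Mass analysis of glutathione adducts by LC-MS with electrospray ionisation. Linear gradient from 10% to 55% eluent B over 12 min, then 95% B, returning to 10% B by 18 min. Flow 0.4 ml/min, column at 40 °C. Source 350 °C, spray voltage 5500 V, declustering potential 80 V. Raw spectra deconvoluted to neutral molecular masses.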

JNK1 WT = JNK1 WT (Homo sapiens, UniProt P45983); test: SPR kinetic binding, wild-type JNK1 surface
JNK1 WT, sequence (P45983 1-384 isoform P45983-3): as the sequence (P45983 1-384 isoform P45983-3 C116S) above, with S116C counted along it

[5] = test system: p38-mediated MK2 phosphorylation; test: phospho-MK2 western blot in HEK293T MKK6EE cells; assay type: cell-based, human; conditions: doxycycline, JNK inhibitors 3 μM
Method in brief: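 HEK293T MKK6EE cells allow p38-specific activation through doxycycline-inducible expression of constitutively active MKK6EE. Phospho-MK2 was read by western blot with a fluorescent secondary antibody and infrared imaging. α-Tubulin served as load control, and anti-FLAG monitored transgene expression.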

[6] = test system: JNK mediated c-Jun phosphorylation; test: sorbitol stimulated c-Jun phosphorylation, western blot, HEK293T cells; assay type: cell-based, human; conditions: sorbitol 15 min, inhibitor 1 µM added 2 h before
Method in brief: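 HEK293T cells seeded at 50,000/well and grown to confluence (~24 h) in DMEM with 10% FBS, then serum-starved 16 h. Inhibitor in 50% DMSO added 2 h before 0.35 M sorbitol for 15 min; final DMSO 0.1%, with a DMSO-only control. Cells chilled on ice, pelleted, washed in cold PBS and lysed in SDS loading buffer. Lysates run on 10% Tris-glycine gels and blotted to nitrocellulose for phospho-JNK and phospho-c-Jun.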

JNK1, sequence (P45983 1-384 isoform P45983-3): as the sequence (P45983 1-384 isoform P45983-3 C116S) above, with S116C counted along it

IC50 (JNK1)	hepatic extraction (class) ([1]; cut-off 0.3 low/intermediate, 0.7 intermediate/high)	in vivo hepatic clearance (ClH), predicted ([1]; predicted from Clint measured in rat primary hepatocyte cultures)	Western blot p-c-Jun(Ser73) EC50/IC50 ([2]; SH-SY5Y MKK7 ACT cells, 6 h DOX stimulation)	k1, parallel measurement (JNK1 C116S mutant)	k2, parallel measurement (JNK1 C116S mutant)	half-life / stability in plasma [3]	k3, new experiment calculated with the newly determined k1, k2 (JNK1 WT; 1, 3, 15 nM on JNK WT surface)	k3, parallel measurement (JNK1 WT; new experiment (for CA-IN-8: a, 15, 40, 70 nM) on JNK WT surface)	Structure (SMILES)	effect on c-Jun(Ser73) phosphorylation ([2]; SH-SY5Y MKK7 ACT, 2 or 6 h DOX, inhibitor 50 nM or 1 µM)	GSH adduct formation [4]	effect on p38-mediated MK2 phosphorylation [5]	effect on c-Jun phosphorylation [6]
5.33 ± 0.232 µM									CC(=O)Nc1cccc(C(=O)Nc2ccc(Nc3nccc(-c4cccnc4)n3)c(C)c2)c1 [IN-8a]				
	low	10.1 mL/min/kg	~ 0.7 μM	1492000 M⁻¹ s⁻¹	0.1676 s⁻¹	stable	0.03454 s⁻¹	0.03181 s⁻¹	Cc1cc(NC(=O)c2cccc(NC(=O)/C=C/CN(C)C)c2)ccc1Nc1nccc(-c2cccnc2)n1 [JNK-IN-8]	can block c-Jun phosphorylation	irreversible covalent adduct formation with GSH	do not affect	efficiently blocked JNK mediated c-Jun phosphorylation

Source: paper PMC11452492 (Nature Communications, 2024)
